# T1: Squalene synthase (Rattus norvegicus, UniProt Q02769)
# T1 sequence (Q02769 whole entry): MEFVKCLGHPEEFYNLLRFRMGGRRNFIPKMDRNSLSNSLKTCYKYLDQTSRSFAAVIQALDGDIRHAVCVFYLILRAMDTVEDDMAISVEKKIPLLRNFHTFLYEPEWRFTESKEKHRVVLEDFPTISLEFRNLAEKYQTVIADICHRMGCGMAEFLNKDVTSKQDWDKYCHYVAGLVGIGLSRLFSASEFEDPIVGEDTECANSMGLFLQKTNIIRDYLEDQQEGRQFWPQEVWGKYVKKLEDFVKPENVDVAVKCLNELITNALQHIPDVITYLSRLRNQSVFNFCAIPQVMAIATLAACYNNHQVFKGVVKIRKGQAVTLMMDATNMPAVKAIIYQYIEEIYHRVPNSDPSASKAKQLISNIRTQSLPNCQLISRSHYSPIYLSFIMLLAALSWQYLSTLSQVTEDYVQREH
# B1: Squalene synthase (Rattus norvegicus), Q02769 (protein)
# chain: T1 sequence (Q02769 whole entry)
# What was measured:
# Rattus norvegicus [1] = species: Rattus norvegicus; assay: Compound was tested for the inhibition of cholesterol biosynthesis from [14C]- acetate in freshly isolated rat hepatocytes; format: functional; settings: Hepatocyte, read-out: I50
# Squalene synthase [2] = molecular target: T1, Squalene synthase; assay: Inhibitory activity against liver microsomal Squalene synthase; settings: read-out: I50
# Homo sapiens [3] = species: Homo sapiens; assay: Compound was tested for the inhibition of cholesterol biosynthesis from [14C]- acetate in freshly isolated from human skin fibroblasts; inactive at 300 uM; format: functional, organism-based
# Homo sapiens [4] = species: Homo sapiens; assay: Compound was tested for the inhibition of cholesterol biosynthesis from [14C]- acetate in freshly isolated from human skin fibroblasts; format: functional, organism-based; settings: read-out: I50
# Homo sapiens [5] = species: Homo sapiens; assay: Compound was tested for the inhibition of cholesterol biosynthesis from [14C]- acetate in freshly isolated from human skin fibroblasts; inactive at 30 uM; format: functional
# Homo sapiens [6] = species: Homo sapiens; assay: Compound was tested for the inhibition of cholesterol biosynthesis from [14C]- acetate in freshly isolated from human skin fibroblasts; inactive at 100 uM; format: functional, organism-based
# Squalene synthase [7] = molecular target: T1, Squalene synthase; assay: Inhibitory activity against microsomal squalene synthase
# Rattus norvegicus [8] = species: Rattus norvegicus; assay: Compound was tested for the inhibition of cholesterol biosynthesis from [14C]- acetate in freshly isolated rat hepatocytes; inactive at 200 uM; format: functional; settings: hepatocyte
# Homo sapiens [9] = species: Homo sapiens; assay: Compound was tested for the inhibition of cholesterol biosynthesis from [14C]- acetate in freshly isolated from human skin fibroblasts; inactive at 15 uM; format: functional, organism-based
# [10] = compound: CC(C)=CCC/C(C)=C/CC/C(C)=C/COP(=O)(O)OP(=O)(O)O; assay: Competitive inhibitory activity against microsomal Squalene synthase
# Summary of the method: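 Rat microsomal enzyme; inhibitor at 0, 2.5, 10 and 30 μM against FPP varied from 5 to 50 μM, with NADPH held saturating at 0.9 mM. Inhibition type and Ki were taken from double-reciprocal (Lineweaver-Burk) plots of the kinetic data.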
Molecule,IC50 (Rattus norvegicus [1]) [µM],IC50 (Squalene synthase [2]) [µM],further results
CC(C)=CCC/C(C)=C/CC/C(C)=C/CCCP(=O)([O-])C(=O)[O-].[Na+].[Na+],30,31.8,I50 (Homo sapiens [3]): Inactive
CCOC(=O)P(=O)(O)OCC/C=C(\C)CC/C=C(\C)CCC=C(C)C,9,106,IC50 (Homo sapiens [4]): 12 µM
CC(C)=CCC/C(C)=C/CC/C(C)=C/CCCOP(=O)(O)C(=O)O,–,41.6,–
CC(C)=CCC/C(C)=C/CC/C(C)=C/COP(=O)(O)CC(=O)O,273,86,–
CCOC(=O)P(=O)(O)CCC/C=C(\C)CC/C=C(\C)CCC=C(C)C,24,112,IC50 (Homo sapiens [4]): 2.2 µM
CC(C)=CCC/C(C)=C/CC/C(C)=C/CCP(=O)([O-])C(=O)[O-].[Na+].[Na+],5.7,100,I50 (Homo sapiens [5]): Inactive
CC(C)=CCC/C(C)=C/CC/C(C)=C/CCP(=O)([O-])CC(=O)[O-].[K+].[K+],71,–,I50 (Homo sapiens [6]): Inactive
CC(C)=CCC/C(C)=C/CC/C(C)=C/CCC[PH](=O)O,–,197,–
CC(C)=CCC/C(C)=C/CC/C(C)=C/CCP(=O)(O)CP(=O)(O)O,–,–,I50 (Homo sapiens [6]): Inactive; Ki (Squalene synthase [7]): 10 µM; I50 (Rattus norvegicus [8]): Inactive
CC(C)=CCC/C(C)=C/CC/C(C)=C/CCOP(=O)([O-])C(=O)[O-].[Na+].[Na+],6,8.7,I50 (Homo sapiens [9]): Inactive
B1,–,–,Km [10]: 12.7 µM
